SIRT5 inh: blocks human SIRT5 desuccinylation of peptide; Q9NXA8; Purified SirT5, succinyl-peptide AMC, trypsin-coupled fluorescence; actives 1.1% (n = 330,000); inhibition, % at 15 µM; in the data active = inhibition above about 15%; inconclusive = no clear call, values can overlap the other calls
FGF22 binding: shifts melting point of recombinant human FGF22. Q9HCT0. recombinant FGF22 thermal shift, SYPRO orange fluorescence; percent of sucrose octasulfate shift, DMSO zero. activity (Tm shift, normalised), % at 9.99 µM. actives 1.5% (n = 340,000). AID 651658;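 active = mean Tm shift, scaled 0 neutral to 100 positive control, at about 1.3% or above, every replicate too, limit read from the data; inconclusive = no clear call, values can overlap the other calls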
Statin myotox sup: suppression of simvastatin myotoxicity; C2C12 myotubes + simvastatin, ATP luminescence, 48 h; scaled: DMSO 0, geranylgeraniol control 100; rescue of ATP level, % at 7.49 µM; actives 0.78% (n = 330,000);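 active = mean ATP rescue above about 67%, or every replicate alone reaching that limit, limit read from the data, passing the limit was not always enough; inconclusive = no clear call, values can overlap the other calls; inactive = mean under the limit and some replicate under it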;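 note: myotubes were challenged with 10 µM simvastatin during compound exposure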
E-selectin induc: E-selectin induction on HUVECs. P16581. activation, % at 7.58 µM. HUVEC E-selectin immunofluorescence imaging; normalized: neutral wells 0, TNF-alpha wells 100. AID 686992. actives 0.37% (n = 260,000);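 active = mean E-selectin-positive cell signal at least 10% of the positive control, reached in at least 60% of replicates, without over 20% cell loss; inconclusive = no rule given, readout overlaps actives, possibly toxicity-flagged; inactive = the rest, including those meeting only one limit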
Target sequence (P16581 whole entry, looked up): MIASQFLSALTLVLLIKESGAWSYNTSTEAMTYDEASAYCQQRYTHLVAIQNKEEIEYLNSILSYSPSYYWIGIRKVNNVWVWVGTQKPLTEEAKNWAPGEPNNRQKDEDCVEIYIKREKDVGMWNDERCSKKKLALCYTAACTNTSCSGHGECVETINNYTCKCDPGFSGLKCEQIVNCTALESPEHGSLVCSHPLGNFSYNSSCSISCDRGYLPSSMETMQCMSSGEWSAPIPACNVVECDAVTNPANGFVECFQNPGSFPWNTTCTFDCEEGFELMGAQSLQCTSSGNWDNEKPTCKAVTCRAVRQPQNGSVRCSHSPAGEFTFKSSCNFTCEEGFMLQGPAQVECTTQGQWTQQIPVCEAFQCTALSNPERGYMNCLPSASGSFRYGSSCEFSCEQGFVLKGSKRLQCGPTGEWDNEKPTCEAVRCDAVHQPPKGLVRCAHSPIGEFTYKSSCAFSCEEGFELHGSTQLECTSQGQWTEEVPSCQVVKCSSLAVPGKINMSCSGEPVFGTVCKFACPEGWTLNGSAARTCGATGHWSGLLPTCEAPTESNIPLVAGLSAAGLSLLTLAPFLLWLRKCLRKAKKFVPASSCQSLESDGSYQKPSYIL
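material = human umbilical vein endothelial cells (HUVEC), E-selectin induction | quantity = 3,000 cells/well | medium = EGM-2 growth medium on 0.1% gelatin-coated wells | technique = immunofluorescence imaging | read-out basis = % PE-positive cells | control set = TNF-alpha positive control, DMSO neutral control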
Ecoli rRNA inh: selective bacterial rRNA inhibition in E. coli; actives 1.6% (n = 350,000); GFP signal change (wild-type ribosome), % (concentration not given with the values); E. coli WT GFP vs humanized-ribosome RFP mutants, fluorescence, 24 h; hits give low values; DMSO median 0, no signal -100;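 active = significant combined selectivity score with lowered wild-type GFP, culture density cut under 30%, mutant RFP and density less affected; inactive = any of these conditions unmet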
FN deposit inh: fibronectin deposition inhibition | AH1F fibroblasts, Alexa488-fibronectin deposition fluorescence, overnight | inhibition, % at 12.6 µM | actives 0.086% (n = 350,000);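 active = mean inhibition across replicates of 30% or more, regardless of how many single replicates reach that level; inconclusive = mean under 30% yet at least half of replicates reach 30%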
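test system = AH1F fibroblasts assembling fluorescent fibronectin matrix | quantity = 10000 AH1F cells per well | buffer or medium = DMEM plus 2% serum, read in PBS | doses = single dose, pinned | incubation = 1 h cell attachment, overnight exposure to compound and label | detection = fluorescence at 485 nm excitation, 525 nm emission | read-out basis = inhibition from reduced deposited-fibronectin fluorescence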
AID977621: growth inhibition of wild-type GFP E. coli, dose response, H69 mutant RFP, cherry-pick; shares compounds with Ecoli rRNA inh; E. coli wild-type GFP strain growth, fluorescence, 24 h; activity change, negative = inhibition at 50 µM; 1,900 tested, under 10 active;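 active = Wild-type ribosome reporter drop at least double the humanized mutant ribosome reporter drop, growth loss under a set limit; inconclusive = no clear call, values can overlap the other calls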;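 note: wild-type GFP and H69 mutant RFP strains grown together 50/50 in each well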
AID977628: growth of wild-type and h24-humanized E. coli strains – h24 mutant RFP vs wild-type GFP, cherry-pick, dose response; AID 977628; shares compounds with Ecoli rRNA inh; E. coli WT GFP strain growth, fluorescence, 24 h; activity change, negative = inhibition at 50 µM; 1,900 tested, under 10 active;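 active = compound lowering the normal-ribosome reporter at least twice as much as the humanized-ribosome reporter, growth loss under a set limit; inconclusive = no clear call, values can overlap the other calls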;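 note: wild-type GFP and h24 humanized RFP strains co-cultured 1 to 1 per well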
Numbers stand for hits. In the library only some 4% were active in any assay of this set; here they are far more common.

`CN1C(=O)c2cc(NC(=O)c3cccc(F)c3)ccc2OC[C@@H]2O[C@@H](CC(=O)Nc3ccccc3)CC[C@@H]21` gave SIRT5 inh inactive, FGF22 binding inactive, Statin myotox sup inactive, E-selectin induc inactive, Ecoli rRNA inh inactive and FN deposit inh inactive.
`CO[C@@H]1CN(C)C(=O)c2cc(NC(=O)NC(C)C)ccc2OC[C@@H](C)NC[C@@H]1C` gave Statin myotox sup inactive, E-selectin induc inactive, Ecoli rRNA inh inactive and FN deposit inh inactive.
N#Cc1cccc(-c2ccc(C3[C@H]4CNC[C@@H]3N4Cc3ccc4c(c3)OCO4)cc2)c1 (stereo not given in full) was read as SIRT5 inh inactive, E-selectin induc inactive, Ecoli rRNA inh inactive and FN deposit inh inactive.
For CC(C)NC(=O)N(C)C[C@@H]1Oc2ccc(NC(=O)Cc3ccccc3)cc2C(=O)N([C@@H](C)CO)C[C@H]1C the results were SIRT5 inh inactive, FGF22 binding inactive, Statin myotox sup inactive and Ecoli rRNA inh inactive.
`NC1=CC(=O)C(=O)c2ccccc21` gave SIRT5 inh inactive, FGF22 binding inactive, Statin myotox sup inactive, E-selectin induc inactive, Ecoli rRNA inh inactive and FN deposit inh inactive.
For CNC[C@H]1OCCCC[C@@H](C)Oc2ccc(NS(=O)(=O)c3ccccc3)cc2C(=O)N([C@H](C)CO)C[C@H]1C the results were SIRT5 inh inactive, FGF22 binding inactive, Statin myotox sup inactive, E-selectin induc inactive and Ecoli rRNA inh inactive.
`O=C(c1ccccc1)N1CC2(C1)[C@H](c1ccccc1)[C@H](CO)N2CC1CC1` gave SIRT5 inh inactive, FGF22 binding inactive, E-selectin induc inactive and Ecoli rRNA inh inactive.
O=C(Nc1ccc(C(=O)Nc2ccccc2Cl)cc1)c1cccnc1 was read as SIRT5 inh inactive, FGF22 binding inactive, Statin myotox sup inactive, Ecoli rRNA inh -19.9, FN deposit inh inactive, AID977621 inactive and AID977628 inactive.
Cc1nnc2sc(SCC(=O)Nc3ccc(Br)cc3)nn2c1=O was read as FGF22 binding inactive, Statin myotox sup inactive, E-selectin induc inactive, Ecoli rRNA inh -24, FN deposit inh inactive and AID977621 inactive.
For CCCSc1ccc(C(=O)Nc2ccc(F)cc2F)cn1 the results were SIRT5 inh inactive, FGF22 binding inactive, Statin myotox sup inactive, Ecoli rRNA inh inactive and FN deposit inh inactive.
c1ccc2c(c1)Nc1cc3ccccc3cc1S2 was read as SIRT5 inh inactive, FGF22 binding inactive, E-selectin induc inactive, Ecoli rRNA inh -21, FN deposit inh inactive, AID977621 inactive and AID977628 inactive.
`COc1ccccc1-c1noc2ncnc(Nc3cccc(C)c3C)c12` gave FGF22 binding inactive, Statin myotox sup inactive, E-selectin induc inactive, Ecoli rRNA inh -16.5, FN deposit inh inactive, AID977621 inactive and AID977628 inactive.
Cc1occc1-c1nnc(SCC(=O)Nc2nc(-c3ccccc3)cs2)o1 was read as SIRT5 inh inactive, FGF22 binding inactive, Statin myotox sup inactive, Ecoli rRNA inh -24.4, AID977621 inconclusive and AID977628 inactive.
For CC(=O)N(C)C[C@H]1Oc2cc(-c3ccccc3)ccc2S(=O)(=O)N([C@@H](C)CO)C[C@@H]1C the results were SIRT5 inh inactive, FGF22 binding inactive, Statin myotox sup inactive, E-selectin induc inactive, Ecoli rRNA inh inactive and FN deposit inh inactive.
Screening O=S(=O)(NC1CC1)c1ccc(S(=O)(=O)N2CCc3ccccc32)cc1 returned Statin myotox sup inactive, Ecoli rRNA inh -20 and AID977621 inactive.
`O=C(Nc1cc(Cl)ccc1-n1cncn1)c1cncc(Br)c1` gave SIRT5 inh inactive, Statin myotox sup inactive, E-selectin induc inactive, Ecoli rRNA inh inactive and FN deposit inh inactive.
`COc1ccc(NC(=O)Nc2cccc3c2O[C@H](CN(C)S(=O)(=O)c2ccc(Cl)cc2)[C@@H](C)CN([C@@H](C)CO)C3=O)cc1` gave SIRT5 inh inactive, FGF22 binding inactive, Statin myotox sup inactive, E-selectin induc inactive, Ecoli rRNA inh inactive, AID977621 inactive and AID977628 inactive.
`O=C(C[C@H]1CC[C@H]2[C@@H](COC[C@@H](O)CN2Cc2ccc(Oc3ccccc3)cc2)O1)N1CCc2ccccc2C1` gave SIRT5 inh inactive, FGF22 binding inactive, Statin myotox sup inactive, Ecoli rRNA inh inactive and FN deposit inh inactive.
COc1ccc(S(=O)(=O)N2CCOc3ccccc32)cc1 was read as SIRT5 inh inactive, FGF22 binding inactive, Statin myotox sup inactive, E-selectin induc inactive, Ecoli rRNA inh -22, FN deposit inh inactive, AID977621 inactive and AID977628 inactive.
COc1ccc(N2CCN(C(CNC(=O)c3ccc4c(c3)OCO4)c3cccnc3)CC2)cc1 (stereo not given) was read as Statin myotox sup inactive.
For CCN(CC)C(=O)c1sc(N)c(C(=O)OC(C)C)c1C the results were Statin myotox sup inactive and FN deposit inh inactive.
Cc1ccc(NCC(=O)c2ccc(C)cc2)cc1 was read as SIRT5 inh inactive, FGF22 binding inactive, Statin myotox sup inactive, E-selectin induc inactive, Ecoli rRNA inh -18.0, FN deposit inh inactive, AID977621 inactive and AID977628 inactive.
Screening COc1ccccc1-c1cnc2c(c1)C(=O)N([C@H](C)CO)C[C@@H](C)[C@H](CN(C)C(=O)c1cccnc1)O2 returned Statin myotox sup inactive, E-selectin induc inactive and Ecoli rRNA inh inactive.
`Cc1cc(Cl)ccc1OCCCC(=O)OCC(N)=O` gave SIRT5 inh inactive, FGF22 binding inactive, Statin myotox sup inactive, E-selectin induc inconclusive, Ecoli rRNA inh -18.1, FN deposit inh inactive, AID977621 inactive and AID977628 inconclusive.
COc1ccc(C(=O)NCCC2=CCCCC2)cc1[N+](=O)[O-] was read as SIRT5 inh inactive, FGF22 binding inactive, E-selectin induc inactive, Ecoli rRNA inh -21.6, FN deposit inh inactive, AID977621 inactive and AID977628 inactive.
Screening CC(=O)Nc1ccc(-c2ccnc3c2CC(C)(C(=O)Nc2ccc4c(c2)OCO4)O3)cc1 (stereo not given) returned SIRT5 inh inactive, FGF22 binding inactive, Statin myotox sup inactive, E-selectin induc inactive, Ecoli rRNA inh -23, FN deposit inh inactive and AID977621 inactive.
For Oc1ccc(-c2csc(Nc3ncccn3)n2)cc1 the results were SIRT5 inh inactive, FGF22 binding inactive, Statin myotox sup inactive, E-selectin induc inactive, Ecoli rRNA inh -16.6, FN deposit inh inactive, AID977621 inactive and AID977628 inactive.
`O=C1CCCc2c1nc(-c1ccc([N+](=O)[O-])cc1)n2O` gave SIRT5 inh inactive, FGF22 binding inactive, E-selectin induc inactive, Ecoli rRNA inh -17.5, FN deposit inh inactive, AID977621 inconclusive and AID977628 inconclusive.

Source: PubChem
